Reference: ChEMBL document CHEMBL1143023, “Chemical synthesis and biological activities of 16alpha-derivatives of 5alpha-androstane-3alpha,17beta-diol as antiandrogens” (2007)
Active and inactive are the calls of the source. The calls are words filed in the database; no cut-off is given here.

Experiments:
[1] = Inhibition of DHT-stimulated proliferation of androgen sensitive AR+ Shionogi cells at 1 uM; assay type: functional; settings: Mus musculus
[2] = Stimulation of androgen sensitive AR+ Shionogi cell proliferation at 1 uM; assay type: functional, Mus musculus
Procedure, shortened: (§1)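 AR+ Shionogi cells were given test compound alone, without DHT, for 10 days. Growth was read as DNA content by a modified Fiszer-Szafarz method. Stimulation % = 100 × [DNA(compound) − DNA(control)]/[DNA(DHT) − DNA(control)], with 0.3 nM DHT set as 100%. One experiment in triplicate.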

PC-3 [3] = test: Reduction of non-androgen sensitive AR- PC3 cell growth at 0.3 uM; assay type: functional, cell-based
Procedure, shortened: (§2)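 PC-3 human prostate carcinoma (AR−) cells from passage 28 were allowed to adhere for 24 h. Medium was then changed to MEM with 2% charcoal-stripped FBS containing compound from 1000-fold ethanol stocks; the vehicle control was 0.1% EtOH. Cells grew 9 days at 37 °C, 5% CO2, with medium changes every 2–3 days. DNA content was measured; triplicate wells.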

[4] = Proliferative activity on androgen sensitive AR+ Shionogi cells at 0.1 uM relative to DHT; assay type: functional, Mus musculus; procedure, shortened: as §1
[5] = Inhibition of DHT-stimulated proliferation of androgen sensitive AR+ Shionogi cells at 0.1 uM; assay type: functional; settings: Mus musculus
PC-3 [6] = test: Reduction of non-androgen sensitive AR- PC3 cell growth at 1 uM; assay type: functional, cell-based; procedure, shortened: as §2

Compound | inhibition at 1 µM [1] [%] | Activity [2] [%] | Activity (PC-3 [3]) | Activity [4] [%] | inhibition at 0.1 µM [5] [%] | Activity (PC-3 [6])
C[C@]12CC[C@H]3[C@@H](CCC4CC(=O)CC[C@@]43C)[C@@H]1C[C@@H](CCCCl)[C@@H]2O (stereo partly specified) | 42 | 52 | inactive | 36 | 44 | inactive
C[C@]12CC[C@@H](O)C[C@@H]1CC[C@@H]1[C@@H]2CC[C@]2(C)[C@@H](O)[C@H](CCCI)C[C@@H]12 | 90 | – | – | 0 | 36 | –
C[C@]12CC[C@@H](O)C[C@@H]1CC[C@@H]1[C@@H]2CC[C@]2(C)[C@@H](O)[C@H](CCCOCc3ccc(Br)cc3)C[C@@H]12 | 7 | – | – | 163 | 0 | –
C[C@]12CCC(=O)C[C@@H]1CC[C@@H]1[C@@H]2CC[C@]2(C)[C@@H](O)[C@H](CCCOCc3ccc(Br)cc3)C[C@@H]12 | 0 | – | – | 153 | 0 | –
C[C@]12CC[C@H]3[C@@H](CCC4CC(=O)CC[C@@]43C)[C@@H]1C[C@@H](CCCO)[C@@H]2O (stereo partly specified) | 46 | – | – | 9 | 54 | –
C[C@]12CC[C@@H](O)C[C@@H]1CC[C@@H]1[C@@H]2CC[C@]2(C)[C@@H](O)[C@H](CCCF)C[C@@H]12 | 70 | – | – | 0 | 44 | –
C[C@]12CC[C@@H](O)C[C@@H]1CC[C@@H]1[C@@H]2CC[C@]2(C)[C@@H](O)[C@H](CCCN=[N+]=[N-])C[C@@H]12 | 89 | – | – | 0 | 58 | –
C[C@]12CCC(=O)C[C@@H]1CC[C@@H]1[C@@H]2CC[C@]2(C)[C@@H](O)[C@H](CCCSC#N)C[C@@H]12 | 45 | – | – | 21 | 0 | –
C[C@]12CC[C@H]3[C@@H](CCC4CC(=O)CC[C@@]43C)[C@@H]1C[C@@H](CCCI)[C@@H]2O (stereo partly specified) | 76 | – | – | 22 | 41 | –
C[C@]12CC[C@@H](O)C[C@@H]1CC[C@@H]1[C@@H]2CC[C@]2(C)[C@@H](O)[C@H](CCCN)C[C@@H]12 | 0 | – | – | 1 | 0 | –
C[C@]12CC[C@@H](O)C[C@@H]1CC[C@@H]1[C@@H]2CC[C@]2(C)[C@@H](O)[C@H](CCCO)C[C@@H]12 | 35 | – | – | 0 | 16 | –
CO[C@@H]1CC[C@@]2(C)[C@@H](CC[C@@H]3[C@@H]2CC[C@]2(C)[C@@H](O)[C@H](CCCI)C[C@@H]32)C1 | 46 | – | – | 0 | 0 | –
C[C@]12CC[C@@H](O)C[C@@H]1CC[C@@H]1[C@@H]2CC[C@]2(C)[C@@H](O)[C@H](CCCCl)C[C@@H]12 | 94 | – | inactive | 0 | 67 | inactive
CC(C)(O)C(=O)Nc1ccc([N+](=O)[O-])c(C(F)(F)F)c1 [HYDROXYFLUTAMIDE] | 100 | – | – | 0 | 67 | –
C[C@]12CC[C@@H](O)C[C@@H]1CC[C@@H]1[C@@H]2CC[C@]2(C)[C@@H](O)[C@H](CCCSC#N)C[C@@H]12 | 50 | – | – | 5 | 2 | –
C[C@]12CC[C@H]3[C@@H](CCC4CC(=O)CC[C@@]43C)[C@@H]1C[C@@H](CCCN=[N+]=[N-])[C@@H]2O (stereo partly specified) | 58 | – | – | 33 | 73 | –
C[C@]12CC[C@@H](O)C[C@@H]1CC[C@@H]1[C@@H]2CC[C@]2(C)[C@@H](O)[C@H](CCCBr)C[C@@H]12 | 80 | – | – | 0 | 46 | –
